Reference: paper PMC9290801 (Journal of Clinical Pharmacology, 2021)
Where two headings read alike, the source gives them in different places.

Tests used:
CYP2C19 = CYP2C19 contribution to selumetinib clearance; parameters: species or system human
[1] = Madin-Darby Canine Kidney II permeability measurement; assay type: in vitro ADME; conditions: dog, MDCK
[2] = adults with solid tumors; cited from earlier work
[3] = cited from earlier work
CYP3A = CYP3A contribution to selumetinib clearance; parameters: species or system human
[4] = single oral dose, healthy adult subjects; cited from earlier work
[5] = Physicochemical parameters
[6] = coadministration with rifampicin vs selumetinib alone; cited from earlier work
[7] = Blood-to-plasma ratio and plasma protein binding; assay type: in vitro ADME
[8] = PBPK model absorption/distribution input parameters; parameters: species or system human; conditions: Estimated based on observed Cmax and PK profile (Study NCT02093728)
Procedure, shortened: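 Minimal 4-compartment PBPK model in Simcyp v17 with first-order absorption and a single adjusting compartment (intercompartmental clearance 8 L/h, from a population PK model). Compartment volume was fitted to observed Cmax and profile from a healthy-volunteer trial: 10 × 10 virtual subjects aged 18–44 years given a single oral 25 mg dose.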

P-glycoprotein (P-gp) = assay: P-gp transport kinetics; assay type: in vitro ADME; conditions: not told
Procedure, shortened: (§1)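 Intestinal P-gp kinetics were estimated by the Troutman–Thakker approach, assuming one-site saturable Michaelis–Menten kinetics, with intrinsic clearance derived from Jmax and Km. The values were placed at the intestinal apical site (ADAM absorption, minimal PBPK) and at the hepatic canalicular site (full PBPK, tissue:plasma Kp 0.4).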

P‐glycoprotein (P‐gp) = assay: P-gp transport kinetics; assay type: in vitro ADME
Procedure, shortened: as §1

[9] = cited from earlier work; remark: listed apart in the source
[10] = cited from earlier work; remark: listed apart in the source

Cn1cnc2c(F)c(Nc3ccc(Br)cc3Cl)c(C(=O)NOCCO)cc21 [selumetinib]
CYP2C19 CLint (CYP2C19; Retrograde from CLpo 19.6 L/h, fm 15%): 3.335 µL/min/pmol | fm (fraction metabolized) by CYP2C19 (CYP2C19; assigned according to DDI study with fluconazole): 15% | Papp [1]: 37.7 ×10⁻⁶ cm/s | maximum tolerated dose [2]: 75 mg | fraction of absorption (Oral dose → First pass) ([3]; oral dose): > 71% | dose eliminated as unchanged in urine ([3]; renal elimination): < 1 % of dose | CYP3A CLint (CYP3A; Retrograde from CLpo 19.6 L/h, fm 25%): 0.568 µL/min/pmol | fm (fraction metabolized) by CYP3A (CYP3A; assigned according to DDI study with itraconazole): 25% | absolute (oral) bioavailability [4]: 62% | logP [5]: 3.88 | decrease in AUC [6]: 51% | reduction in Cmax [6]: 26% | B:P (blood‐to‐plasma ratio) ([7]; Report KPJ003): 0.625 | fraction unbound ([7]; plasma): 0.016 | Vsac (volume of single adjusting compartment) [8]: 1 L/kg | Km (P-glycoprotein (P-gp)): 15.8 µM | maximal carrier‐mediated flux (Jmax) (P‐glycoprotein (P‐gp); estimated, one‐site Michaelis‐Menten saturable kinetics): 9.9 pmol/min | P‐gp intrinsic clearance (P‐glycoprotein (P‐gp); from Jmax and Km): 0.62 µL/min | Observed geomean AUC (CV%) ([9]; 25 mg dose+fluconazole): 1770 ng·h/mL | Observed geomean AUC (CV%) ([9]; 25 mg dose+itraconazole): 1760 ng·h/mL | Observed geomean AUC (CV%) ([9]; 25 mg single oral dose alone, healthy volunteers): 1180 ng·h/mL | observed exposure (AUC from time 0 to 12 hours) ([10]; SPRINT phase 2 cohort, 25 mg/m^2): 2009 ng·h/mL | maximum tolerated dose ([10]; pediatric SPRINT phase 1, twice daily): 25 mg/m^2 | terminal elimination half‐life ([10]; pediatric patients, single oral dose): ≈ 6 hours
